# Diaph inh CS – diaphorase inhibition or chemical oxidation counter-screen; diaphorase resazurin-to-resorufin fluorescence, NADH, 16 min; bacterial (C. kluyveri) enzyme, not human; 190,000 tested, 0.69% active; AID 1217; inhibition, % at 20 µM;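 active = primary screen inhibition at 20 µM above a set limit, cut at about 50% in these data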;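 note: plate controls were DMSO with full reaction for no effect and wells lacking NADH for full effect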
#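 Test system: diaphorase enzyme from Clostridium kluyveri; amount: diaphorase at 0.14 U/mL in enzyme working solution; detection: fluorescence of resorufin formed from resazurin, Ex 544/Em 590 nm; times: reaction incubation of 16 min at room temperature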
# Diaphorase act – activates diaphorase or chemically reduces, flagging diaphorase assay artifacts. Diaphorase/resazurin coupled assay, resorufin fluorescence, 16 min; hits give high values; 1 = vehicle wells, 0 = NADH-free wells. activation factor at 20 µM. 190,000 tested, 0.005% active. AID 1229;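 active = diaphorase activity raised at least twofold by the compound at 20 µM; inactive = activation factor below 2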
#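 Material: bacterial diaphorase enzyme (C. kluyveri); amount: enzyme 0.07 U/mL final; reagent: NADH substrate 0.114 mM plus resazurin dye 0.1 mM, final; doses: single compound dose of 20 µM, 1% DMSO final; timing: 16 min enzyme reaction, ambient temperature; measured by: fluorescence of resorufin, 544 nm excitation, 590 nm emission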
# HKDC1 inhibitor – inhibitors of human hexokinase HKDC1; 340,000 tested, 0.16% active; recombinant HKDC1, G6PDH/diaphorase resazurin coupled fluorescence; inhibition, % at 20 µM; Q2TB90;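 active = inhibition above about 35% when tested at 20 µM, limit read from the data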;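 note: plate controls were DMSO wells with enzyme for no effect and DMSO wells lacking enzyme for full effect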
#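 Material – in-house recombinant HK5 (HKDC1) enzyme · Quantity – HKDC1 at 5 µg/mL · Buffer or medium – pH 8.0 Tris buffer with 10 mM MgCl2 · Reagent – glucose with 1 mM ATP · Dosing – single 20 µM dose · Times – reaction time 90 min, room temperature, protected from light · Technique – resorufin fluorescence at 613 nm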
# PfGluPho inh – PfG6PD (Plasmodium falciparum) enzyme inhibition; AID 504690; PfGluPho enzyme, NADPH resazurin-diaphorase fluorescence; 350,000 tested, 0.78% active; inhibition, % at 20 µM;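 active = inhibition reaching at least a set limit at 20 µM in the primary screen, cut at about 59% in these data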;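 note: 0% = DMSO wells with substrate and 100% = DMSO wells lacking glucose-6-phosphate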
# G6PDH CS – L. mesenteroides G6PDH inhibition counter-screen; Purified L. mesenteroides G6PDH, diaphorase/resazurin coupled fluorescence, 45 min; inhibition, % at 5 µM; 200,000 tested, 0.12% active; in the data active = inhibition above about 50%
# HKDC1 act conf – confirmation of human HKDC1 activators; 740 tested, 14% active; inhibition, % at 20 µM; shares compounds with HKDC1 inhibitor; recombinant HKDC1, G6PDH/diaphorase resazurin fluorescence; hits give low values;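 active = inhibition at or below a set negative limit, negative inhibition meaning the enzyme was activated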
# PfGluPho conf – PfG6PD inhibition, single-dose confirmed; shares compounds with PfGluPho inh; recombinant PfGluPho, NADPH-diaphorase-resazurin fluorescence; inhibition, % at 20 µM; 2,400 tested, 34% active;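 active = inhibition of at least 50% at 20 µM in any single replicate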;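 note: 0% = DMSO with substrate and 100% = DMSO lacking glucose-6-phosphate substrate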
# Diaph ctr 10uM – counter-screen for P. falciparum G6PD inhibitors: diaphorase inhibitors, oxidizers; shares compounds with PfGluPho inh; diaphorase-coupled resazurin reduction, fluorescence, NADPH 10 uM; inhibition, % at 20 µM; 820 tested, 39% active; AID 504862;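 active = average inhibition reaching 50% or more with the compound at 20 µM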;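 note: resorufin red fluorescence formed as diaphorase reduces resazurin using NADPH; 0% = DMSO with enzyme and 100% = DMSO without enzyme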
# Diaph ctr 30uM – inhibits diaphorase or oxidizes, flagging false PfG6PD hits | 820 tested, 29% active | shares compounds with PfGluPho inh | Diaphorase/resazurin coupled assay, resorufin fluorescence, 30 uM NADPH | inhibition, % at 20 µM;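 active = inhibition averaging 50% or more, tested at 20 µM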;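 note: 0% = DMSO with enzyme and 100% = DMSO wells lacking diaphorase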
# * = called active by the depositor; . = no result shown. Rows were chosen to be rich in hits. Some 1.2% of all compounds tested hit in one or more screens of this group.
SMILES,Diaph inh CS,Diaphorase act,HKDC1 inhibitor,PfGluPho inh,G6PDH CS,HKDC1 act conf,PfGluPho conf,Diaph ctr 10uM,Diaph ctr 30uM
O=C(NCCN1CCOCC1)C1CC(=O)N(c2ccc(Cl)cc2)C1 (stereo unspecified),.,.,-2,-3,.,.,.,.,.
CCN(CC(=O)Nc1c(F)cccc1F)C(=O)/C=C/c1ccc2ccccc2n1,.,.,33,-2,.,13,.,.,.
CN(C)Cc1cc(O)c(CN(C)C)cc1O,.,.,47*,78*,.,70,88*,43,17
CCOC(=O)/C(=C\c1cccnc1)C(=O)c1cc(C(C)=O)c(Nc2ccccc2)s1,34,0.7,42*,66*,1,16,20,.,.
Cc1ccc(SSc2cc(C)ccc2N)c(N)c1,.,.,-44,64*,.,-21,42,.,.
Cc1c(C)c(C)c(S(=O)(=O)NCCC(=O)N2CCN(Cc3ccc(C#N)cc3)CC2)c(C)c1C,.,.,-2,1,.,.,.,.,.
O=C1/C(=C\c2ccc(Cl)c(Cl)c2)CN(C(=O)CCN2CCOCC2)C/C1=C/c1ccc(Cl)c(Cl)c1,.,.,61*,60*,.,17,25,.,.
C=CC(=O)N1C/C(=C/c2ccc(F)cc2)C(=O)/C(=C\c2ccc(F)cc2)C1,.,.,36*,62*,.,4,14,.,.
O=C(/C=C/c1cccs1)Nc1scc(-c2ccccc2)c1C(=O)O,16,0.8,81*,70*,3,58,39,.,.
O=C(C1=C(c2ccccc2)C(=O)c2ccccc2C1=O)c1ccccc1,40,0.6,58*,116*,58*,52,79*,84*,81*
COCCCNC(=O)Cn1cnc2sc(C)c(S(=O)(=O)N3CC(C)CC(C)C3)c2c1=O (stereo unspecified),.,.,-3,-2,.,.,.,.,.
CCCN(CCC)C(=S)NC(=O)c1ccc(-c2ccccc2)cc1,14,0.9,-48,-3,17,-26,.,.,.
O=C(Nc1ccc(N2CCCC2)cc1)c1cccc(-c2cc3ccccc3oc2=O)c1,-27,1.3,-40,68*,-21,-25*,58*,-21,-29
CC(OC(=O)c1cc(O)c2ccccc2c1O)C(=O)Nc1ccc(C(N)=O)cc1 (stereo unspecified),.,.,39*,72*,.,28,33,.,.
O=C(O)c1ccc(N=Cc2c(O)ccc3ccccc23)cc1,.,.,33,36,.,43,.,.,.
Cc1oc2c(c1C(=O)c1ccccc1)C(=O)C(=O)c1ccccc1-2,58*,0.4,42*,108*,60*,52,101*,90*,91*
COc1ccc(N=C2C(=S)N(c3ccc(OC)cc3)C(=NS(=O)(=O)c3ccccc3)N2c2ccccc2)cc1,.,.,-69,84*,.,-5,68*,-26,-16
COC(=O)c1cc(C)nc2c1C(=O)C(=O)C=C2N1CCOCC1,.,.,68*,105*,.,66,101*,99*,103*
Cc1ccc2nc(-c3ccc(SCC(=O)N4CCc5ccccc54)nc3)[nH]c2c1,6,0.9,0,59,7,.,12,.,.
CCOc1ccc(N(CC(=O)NN=C2CCN(C)CC2)S(=O)(=O)c2ccc(Br)cc2)cc1,.,.,-1,-2,.,.,.,.,.
O=C(NCc1ccco1)c1ccc(Cl)cc1[N+](=O)[O-],.,.,-7,4,.,.,.,.,.
CC(CN1CCC(n2nccc2NC(=O)CCCc2ccccc2)CC1)c1ccccc1 (stereo unspecified),.,.,-1,-6,.,.,.,.,.
O=C(CNC(=O)c1ccncc1)N/N=C/c1ccc(O)cc1O,.,.,-41,-13,.,-25,.,.,.
Cc1csc(NC(=O)CSC2=NS(=O)(=O)c3cc(F)ccc3N2)n1,.,.,3,-29,.,.,.,.,.
CCOC(=O)c1ccc(NC2=CC(=O)C(=O)c3ccccc32)cc1,32,0.7,33,46,45,28,.,.,.
SMILES,Diaph inh CS,Diaphorase act,HKDC1 inhibitor,PfGluPho inh,G6PDH CS,HKDC1 act conf,PfGluPho conf,Diaph ctr 10uM,Diaph ctr 30uM
CC1(C)Cc2ccccc2C2=NNC(=O)C2=N1,69*,0.3,53*,108*,52*,37,94*,93*,93*
COc1cc(/C=C2\SC(c3ccc(C)cc3)=NC2=O)cc(OC)c1O,66*,0.3,48*,75*,-67,32,53*,7,13
CC(NC(=O)c1sc2cc([N+](=O)[O-])ccc2c1Cl)C(C)(C)C (stereo unspecified),-4,1,-76,97*,10,-39*,70*,0,-3
CCOc1ccc2nc3cc(NCc4ccc(OC)cc4)ccc3c(N)c2c1,.,.,36*,67*,.,-4,30,.,.
COc1ccc(-c2csc(NC(=O)CSCc3c(C)noc3C)n2)cc1OC,.,.,35,-9,.,-33,.,.,.
CC(C)c1nnc(NC(=O)c2cccc(-n3cnnn3)c2)s1,4,1,-9,76*,3,.,56*,53*,42
COc1ccc(CN2CCNC(=O)C2CC(=O)NCCCC2CCCC2)c(C)c1C (stereo unspecified),.,.,-9,8,.,.,.,.,.
Cc1cc(C)c(S(=O)(=O)/N=C2/C=C(SCC(=O)O)C(=O)c3ccccc32)cc1C,29,0.7,51*,106*,51*,30,95*,48,36
COc1ccc(NS(=O)(=O)c2cccc(C(=O)NCCCn3ccnc3)c2)cc1,.,.,0,3,.,.,.,.,.
COc1ccc(C(=O)NC2CCN(CC(=O)NCc3ccccc3)CC2)cc1,.,.,-8,-14,.,.,.,.,.
Cc1ccc(-c2nc3n(n2)Cc2ccccc2-3)cc1,1,1,-2,77*,0,.,37,.,.
O=C(CNC(=O)c1ccc2c(c1)OCCO2)N/N=C/c1ccc(O)cc1O,16,0.8,-51,-18,8,18,.,.,.
FC(F)(F)c1ccccc1NC(=S)NN=C1CCCCCC1,16,0.8,-38,-8,5,-30,.,.,.

# Screens as filed in PubChem BioAssay.
